Results from ChEMBL document CHEMBL4270592, “8-Aryl-6-chloro-3-nitro-2-(phenylsulfonylmethyl)imidazo[1,2-a]pyridines as potent antitrypanosomatid molecules bioactivated by type 1 nitroreductases” (Eur J Med Chem, 2018).

Key:
[1] = system: Trypanosoma brucei brucei; assay: Antitrypanosomal activity against trypomastigote stage of Trypanosoma brucei brucei AnTat 1.9 assessed as decrease in parasite viability after 69 hrs by Alamar blue assay; format: functional, organism-based; settings: AnTat 1.9, 69 h
In short: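 AnTat 1.9 in MEM with Earle's salts plus 0.5 mM mercaptoethanol, 1.5 mM L-cysteine, 0.05 mM bathocuproine sulfate and 20% heat-inactivated horse serum, 37 °C, 5% CO2. Seeded 2000 parasites/100 µL with compounds in DMSO, in duplicate, 69 h, then Alamar Blue for 5 h.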

Leishmania donovani [2] = assay: Antileishmanial activity against intramacrophage amastigote stage of Leishmania donovani infected in human THP1 cells after 120 hrs by Giemsa staining based microscopy; format: functional, organism-based; settings: THP-1, 120 h
In short: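 THP-1 cells differentiated with PMA (final 50 ng/mL) for 48 h at 37 °C, 6% CO2. Infected 10:1 with L. donovani promastigotes acidified 24 h at 27 °C in Schneider 20% FCS pH 5.4. After 24 h, compounds added in duplicate (DMSO <0.5% v/v) for 120 h.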

[3] = Selectivity index, ratio of CC50 for human HepG2 cells to IC50 for trypomastigote stage of Trypanosoma brucei brucei AnTat 1.9; format: toxicity; settings: read-out: Ratio CC50/IC50
[4] = Selectivity index, ratio of CC50 for human HepG2 cells to IC50 for promastigote stage of Leishmania donovani MHOM/IN/00/DEVI; format: toxicity; settings: read-out: Ratio CC50/IC50
[5] = Selectivity ratio of IC50 for wild type promastigote stage of Leishmania donovani MHOM/SD/62/1S-CL2D LdBOB to substrate activity at recombinant type-1 nitroreductase in promastigote stage of Leishmania donovani MHOM/SD/62/1S-CL2D LdBOB; format: toxicity
In short: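 LdBOB promastigotes grown at 26 °C in modified M199. NTR1- and NTR2-overexpressing lines were kept with 100 µg/mL nourseothricin. Triplicate 10 mL cultures seeded at 5×10^4 parasites/mL with drug for 72 h. Aliquots given 50 µM resazurin, fluorescence (ex 528/em 590 nm) read after 4 h. EC50 from a background-corrected 2-parameter fit; at least two repeats, mean plus SD.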

HepG2 = assay: Cytotoxicity against human HepG2 cells assessed as reduction in cell viability after 72 hrs by MTT assay; format: cell-based; settings: hepg2, 72 h
In short: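 HepG2 cells in RPMI with 10% FCS, L-glutamine and penicillin/streptomycin, 37 °C, 6% CO2. After 24 h, compounds in DMSO (final <0.5% v/v) added for 72 h, in duplicate. Precipitate checked, MTT (0.5 mg/mL) 2 h, formazan dissolved in DMSO, A570 with 630 nm reference. Viability as % of untreated control; CC50 from dose-response curve; doxorubicin positive control.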

Leishmania donovani [6] = assay: Antileishmanial activity against wild type promastigote stage of Leishmania donovani MHOM/SD/62/1S-CL2D LdBOB after 72 hrs by resazurin dye based assay; format: functional, organism-based
In short: (§1)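 Clonal L. donovani LdBOB promastigotes grown at 26 °C in modified M199. NTR1 and NTR2 overexpressers kept in nourseothricin 100 µg/mL. Triplicate 10 mL cultures seeded at 5×10^4 parasites/mL with drug for 72 h. Aliquots received 50 µM resazurin, read by fluorescence (ex 528/em 590 nm) after 4 h. Background-corrected 2-parameter fit gave EC50; at least two repeats, mean ± SD.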

THP-1 = assay: Cytotoxicity against human THP1 cells assessed as reduction in cell viability after 72 hrs by MTT assay; format: cell-based; settings: thp-1, 72 h
In short: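 THP1 cells in complete RPMI with PMA (final 50 ng/mL) at 10⁶ cells/mL, differentiated 48 h. Compounds in DMSO (final <0.5% v/v) then added for 72 h at 37 °C. MTT (0.5 mg/mL in FCS-free medium) 2 h, formazan dissolved in DMSO, A570 with 630 nm reference. Viability as % of untreated control; CC50 from dose-response curve; doxorubicin positive control.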

[7] = Substrate activity at recombinant nitroreductase 2 in promastigote stage of Leishmania donovani MHOM/SD/62/1S-CL2D LdBOB assessed as inhibition of parasite growth after 72 hrs by resazurin dye based assay; in short: as §1
[8] = Selectivity index, ratio of CC50 for human HepG2 cells to IC50 for axenic amastigote stage of Leishmania infantum; format: toxicity; settings: read-out: Ratio CC50/IC50
[9] = Electrochemical behavior of the compound assessed as redox potential corrected toward normal hydrogen electrode by cyclic voltammetry; format: physicochemical
Leishmania donovani [10] = assay: Antileishmanial activity against promastigote stage of Leishmania donovani MHOM/IN/00/DEVI assessed as inhibition of parasite metabolic activity after 72 hrs by MTT assay; format: functional, organism-based
In short: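 MHOM/IN/00/DEVI log-phase promastigotes in Schneider's medium with 20% FCS, 2 mM L-glutamine and antibiotics. Seeded at 10⁶ parasites/mL with compounds in DMSO (final <0.5% v/v), in duplicate, 72 h at 27 °C. MTT added for 4 h, stopped with 50% isopropanol–10% SDS, A570 read. IC50 by nonlinear regression, mean of three independent experiments.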

[11] = Substrate activity at recombinant type-1 nitroreductase in promastigote stage of Leishmania donovani MHOM/SD/62/1S-CL2D LdBOB assessed as inhibition of parasite growth after 72 hrs by resazurin dye based assay; in short: as §1
Leishmania infantum = assay: Antileishmanial activity against axenic amastigote stage of Leishmania infantum assessed as inhibition of parasite metabolic activity after 48 hrs by luciferase reporter gene based luminescence assay; format: functional, organism-based
In short: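 L. infantum promastigotes in log phase switched to RPMI 1640 pH 5.4 for 24 h at 24 °C, then 24 h at 37 °C to give axenic amastigotes. Seeded at 2.106 parasites/mL with compounds in DMSO (final <0.5% v/v), in duplicate, 48 h at 37 °C. Wells checked for precipitate, luciferase luminescence read, IC50 by non-linear regression as mean.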

[12] = Selectivity index, ratio of CC50 for human HepG2 cells to IC50 for intramacrophage amastigote stage of Leishmania donovani infected in human THP1 cells; format: toxicity, cell-based; settings: read-out: Ratio CC50/IC50

O=[N+]([O-])c1c(CS(=O)(=O)c2ccccc2)nc2c(-c3cccc(CO)c3)cc(Cl)cn12
IC50 [1]: 0.15 µM
IC50 (Leishmania donovani [2]): > 10 µM
selectivity ratio [3]: > 167
selectivity ratio [4]: > 19.2
Ratio IC50 [5]: 20 to 40
CC50 (HepG2): > 25 µM
IC50 (Leishmania donovani [6]): 1.4 µM
CC50 (THP-1): > 15 µM
IC50 [7]: 1.9 µM
selectivity ratio [8]: > 17.9
Activity [9]: -0.7 V
IC50 (Leishmania donovani [10]): 1.3 µM
IC50 [11]: 0.07 µM

O=[N+]([O-])c1c(CS(=O)(=O)c2ccccc2)nc2c(-c3ccncc3)cc(Cl)cn12
IC50 [1]: 0.25 µM
IC50 (Leishmania donovani [2]): 2.3 µM
selectivity ratio [3]: > 200
selectivity ratio [4]: > 41.7
Ratio IC50 [5]: 20 to 40
IC50 (Leishmania infantum): 3 µM
CC50 (HepG2): > 50 µM
IC50 (Leishmania donovani [6]): 1.5 µM
CC50 (THP-1): > 25 µM
IC50 [7]: 2 µM
selectivity ratio [8]: > 16.7
Activity [9]: -0.64 V
IC50 (Leishmania donovani [10]): 1.2 µM
IC50 [11]: 0.04 µM
selectivity ratio [12]: > 21.7
